Source: PubChem (The Scripps Research Institute Molecular Screening Center)
A selection: hits, their analogues and other compounds. The true share with any hit is near 2.8%.
ABHD4 inh: inhibitors of mouse ABHD4; purified mABHD4, FP-Rh probe fluorescence polarization; inhibition, % at 8.92 µM; hit rate 0.54% among 370,000; AID 720543;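 active = inhibition exceeding the mean over every tested compound plus 3 SD, cut at about 30% in these data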;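 also: 0% = plate median of compound wells and 100% = S159A mutant with DMSO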
Target sequence (Q8VD66 whole entry, looked up): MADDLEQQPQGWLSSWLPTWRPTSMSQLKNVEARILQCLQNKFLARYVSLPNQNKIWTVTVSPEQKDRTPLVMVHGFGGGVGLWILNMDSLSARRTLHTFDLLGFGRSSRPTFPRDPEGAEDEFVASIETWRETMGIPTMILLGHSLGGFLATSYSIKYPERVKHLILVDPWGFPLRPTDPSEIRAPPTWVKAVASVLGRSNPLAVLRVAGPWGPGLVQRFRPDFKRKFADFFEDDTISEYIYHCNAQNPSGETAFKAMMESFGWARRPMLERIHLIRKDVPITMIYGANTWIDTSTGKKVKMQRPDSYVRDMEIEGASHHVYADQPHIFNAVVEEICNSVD
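Assay system: Wild-type mouse ABHD4 protein | Medium: HEPES pH 7.0 buffer, 150 mM NaCl, 0.01% Pluronic F-127 | Incubation: Enzyme–compound pre-incubation 45 min, then probe 60 min, both 25 °C | Technique: Fluorescence polarization with parallel and perpendicular emission, 525/598 nm | Evaluation: % inhibition of FP-Rh probe binding versus controls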
PAFAH1B2 inh: blocks human PAF acetylhydrolase 1b catalytic subunit 2; hit rate 1.2% among 340,000; recombinant PAFAH1B2, FP-rhodamine activity probe, fluorescence polarization; inhibition, % at 3.39 µM; P68402; AID 492953;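 active = inhibition above the mean of all tested compounds plus 3 SD, cut at about 24% in these data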;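 also: 0% = enzyme with DMSO and 100% = wells lacking PAFAH1B2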
Target sequence (P68402 whole entry, looked up): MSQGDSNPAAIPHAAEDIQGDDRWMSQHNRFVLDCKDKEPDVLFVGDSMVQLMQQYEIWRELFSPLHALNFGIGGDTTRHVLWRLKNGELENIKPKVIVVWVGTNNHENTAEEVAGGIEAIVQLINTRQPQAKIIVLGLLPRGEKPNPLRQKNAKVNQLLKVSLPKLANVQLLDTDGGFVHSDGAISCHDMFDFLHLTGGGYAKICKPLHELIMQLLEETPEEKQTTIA
PAFAH2 inh: inhibitors of human PAFAH2. Q99487. recombinant PAFAH2, FP-rhodamine activity probe, fluorescence polarization. inhibition, % at 3.39 µM. hit rate 0.99% among 340,000. AID 492956;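 active = inhibition above the mean over all tested compounds plus 3 SD, cut at about 30% in these data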;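 also: inhibitors block probe labeling of enzyme so polarization drops; 0% = enzyme with DMSO and 100% = wells lacking PAFAH2 protein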
pPAFAH FP inh: pPAFAH (human) enzyme inhibition | recombinant pPAFAH, FP-rhodamine probe fluorescence polarization | inhibition, % at 3.39 µM | hit rate 1.5% among 330,000 | AID 463082;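 active = inhibition above the mean inhibition across the screen plus 3 SD, cut at about 25% in these data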;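 also: inhibitors block binding of the rhodamine activity-based probe so polarization drops; 0% = enzyme with DMSO and 100% = wells lacking pPAFAH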
PAFAH1B3 FP inh: inhibitors of human PAFAH1B3; inhibition, % at 3.39 µM; recombinant PAFAH1B3, FP-rhodamine probe, fluorescence polarization; AID 492972; hit rate 0.28% among 340,000;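 active = inhibition above the screen-wide average of all tested compounds plus 3 SD, cut at about 25% in these data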;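 also: 0% = enzyme with DMSO only and 100% = wells lacking PAFAH1B3 protein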
HTRA1 inh: blocks human HTRA1 serine peptidase. inhibition, % at 5.96 µM. recombinant HTRA1, FP-rhodamine activity-based probe, fluorescence polarization. AID 504803. hit rate 0.5% among 340,000; in the data active = inhibition above about 36%;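 also: 0% = enzyme with DMSO and 100% = wells lacking enzyme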
PAFAH2 FP conf: confirmation of human PAFAH2 inhibitors; shares compounds with PAFAH2 inh; recombinant PAFAH2, FP-rhodamine activity probe, fluorescence polarization; inhibition, % at 3.39 µM; hit rate 65% among 2,300; AID 493030;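 active = mean inhibition over three repeats above a set limit taken from the earlier primary screen, cut at about 30% in these data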;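 also: inhibitor blocks binding of rhodamine activity probe so polarization falls; 0% = enzyme with DMSO and 100% = wells lacking PAFAH2 protein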
The depositor's hits bear a star; . = no result given.

SMILES	ABHD4 inh	PAFAH1B2 inh	PAFAH2 inh	pPAFAH FP inh	PAFAH1B3 FP inh	HTRA1 inh	PAFAH2 FP conf
O=C(OCC#CCSc1nnc(-c2cccc3ccccc23)o1)c1ccc(OC(F)(F)F)cc1	-1	.	.	.	.	.	.
CC1(C)CC(=O)C(N=Nc2cccc(S(=O)(=O)N3CCOCC3)c2)=C(O)C1	-9	-3	-4	3	-1	4	.
O=C(OCCC12CC3CC(CC(C3)C1)C2)c1ccc(NCc2cc(O)ccc2O)cc1	15	5	75*	.	5	-2	66*
O=C(COC(=O)c1ccc2ncsc2c1)NCc1ccc(F)cc1	1	3	51*	-3	7	1	34*
COc1cccc(NC(=O)COC(=O)c2c(F)cccc2Cl)c1	-10	4	61*	6	4	-2	59*
O=c1oc(-c2cccc([N+](=O)[O-])c2)nc2ccccc12	-4	5	43*	4	17	-8	48*
Cc1ccc(S(=O)(=O)n2nc(OC(=O)c3cccc(F)c3)cc2N)cc1	-1	9	-3	2	8	-2	.
CC(=O)c1ccc(NC(=O)c2ccc(CNc3c(N4CCOCC4)c(=O)c3=O)cc2)cc1	-3	1	70*	-2	10	-5	63*
CCNCC(=O)N1c2ccccc2CCc2ccc(NC(C)=O)cc21	-3	0	2	5	4	0	.
O=C(CSc1nnc(COc2ccccc2)n1-c1ccccc1)Nc1ccc2c(c1)OCCO2	-3	.	.	.	.	.	.
COc1cccc(O[C@H]2C=C[C@@H](c3ccccc3)O[C@@H]2CO)c1	-3	.	.	.	.	.	.
COc1cccc([C@@H]2CC=C(C(=O)O)[C@H](c3ccccc3)N2S(=O)(=O)c2ccc(C)cc2)c1	8	12	5	2	-6	-6	.
O=C(COC(=O)c1ccccc1C(=O)c1ccccc1)NCc1ccc(F)cc1	-6	1	43*	3	5	0	36*
O=C(CN1CCC(NC(=O)Nc2ccc(Cl)cc2)CC1)Nc1ccc2c(c1)OCCO2	-3	.	.	.	.	.	.
CC(C)(C)N1C(=O)c2ccc(C(=O)O)cc2C1=O	3	1	2	-4	9	-2	.
CCN(CC)c1ccc(S(=O)(=O)N2CCOCC2)cc1NC(=O)COC(=O)/C=C/c1ccc(C)o1	0	-1	38*	19	2	-18	40*
COc1ccc(-c2noc(C3CCCN(C(=O)Nc4ccc(Cl)cc4)C3)n2)cc1 (stereo unspecified)	-23	.	.	.	.	.	.
COc1cc2nc(-c3cccs3)oc(=O)c2cc1OC	5	0	41*	-2	17	-2	23
CCc1ccc(OCC(=O)NC(=S)Nc2ccc(C)cc2C)c(Br)c1	8	-3	30*	0	8	-1	-3
OC(c1ccccc1)(c1ccccc1)C1CCN(CCCOc2ccncc2)CC1	7	.	.	.	.	.	.
CCN(CC)c1ccc(C(=O)OCC(=O)Nc2sccc2C#N)cc1	-4	-3	47*	9	-6	-16	54*
O=C(COC(=O)c1ccccc1)Nc1cccc(S(=O)(=O)N2CCCCC2)c1	-7	2	40*	.	4	-11	23
CCn1c(C)nc2cc(C(=O)OC(C(F)(F)C(F)F)C(F)(F)C(F)F)ccc21	-4	14	90*	24	7	-12	79*
COc1ccc2cc(-c3cccc4[nH]cc(C)c34)ccc2c1	-7	.	.	.	.	.	.
CCOc1ccc2nc(SCC(=O)NCc3ccco3)sc2c1	4	0	-6	6	-3	-10	.
SMILES	ABHD4 inh	PAFAH1B2 inh	PAFAH2 inh	pPAFAH FP inh	PAFAH1B3 FP inh	HTRA1 inh	PAFAH2 FP conf
Cc1ccc(C(=O)OCC(=O)NCc2ccco2)cc1	-6	1	45*	3	2	0	37*
Cc1c(NC(=O)COC(=O)C23CC4CC(CC(O)(C4)C2)C3)c(=O)n(-c2ccccc2)n1C	-1	0	7	2	0	4	.
Cc1ccc(-n2c(SCC(=O)C(C)(C)C)nnc2-c2cccc(C)c2)cc1	6	.	.	.	.	.	.
O=C(COC(=O)c1cccc(S(=O)(=O)N2CCCC2)c1)Nc1ccccc1C(F)(F)F	0	1	45*	.	-3	-5	40*
COc1ccc(-c2nc3ccccc3s2)cc1NC(C)=O	3	1	41*	1	19	-5	3
CCC(=O)OCC(=O)Nc1cc(C)c(C)cc1[N+](=O)[O-]	0	9	15	1	0	0	.
C=CCNC(=O)COC(=O)c1ccc(C)c(NC(=O)c2ccco2)c1	1	5	36*	1	0	-3	30*
COC(=O)C1CN(Cc2ccc(OC)cc2)CCS(=O)(=O)N1Cc1ccc(OC)cc1 (stereo unspecified)	-1	.	.	.	.	.	.
Cc1ccc(S(=O)(=O)/N=C2\C=C(NS(=O)(=O)c3ccccc3)C(=O)c3ccccc32)cc1	27	3	30*	.	3	-2	14
Cc1nc(-c2ccc3c(c2)CCC(=O)N3)cs1	-2	6	4	-3	4	5	.
N#Cc1ccc(Cl)cc1NC(=O)COC(=O)c1cccc(S(=O)(=O)N2CCOCC2)c1	0	3	46*	1	1	-1	38*
CSc1ccc(/C=C/C(=O)OCC(=O)NCC2CCCO2)cc1 (stereo unspecified)	6	3	39*	5	9	5	22
CCN(C(=O)COC(=O)c1cc(-c2ccc(C)o2)nc2ccccc12)C1CCS(=O)(=O)C1 (stereo unspecified)	-1	-2	45*	5	-3	-7	0
CCOc1ncccc1C(=O)OCC(=O)Nc1ccc(C)c(S(=O)(=O)N2CCOCC2)c1	-4	-5	75*	13	9	-8	76*
Cc1ccc(C=NNC(=O)CSc2nc3sc4c(c3c(=O)n2-c2ccccc2)CCCC4)s1	-3	.	.	.	.	.	.
